Source: ChEMBL document CHEMBL1158073, “Bioactive compounds from the seed fungus Menisporopsis theobromae BCC 3975” (J Nat Prod, 2006)
≈ marks a conversion by molar mass, not a printed value. Counter-ions that a name gives are not always drawn.

How the values were obtained:
[1] = tested on: Mycobacterium tuberculosis; test: Antimycobacterial activity against Mycobacterium tuberculosis H37Ra by microplate alamar blue assay; format: functional
In short: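 M. tuberculosis H37Ra tested by microplate Alamar Blue assay, value reported as MIC. Isoniazid and kanamycin sulfate as reference compounds.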

[2] = tested on: KB; test: Cytotoxicity against human KB cells by colorimetric method; format: functional, cell-based
[3] = Cytotoxicity against human BC1 cells by colorimetric method; format: functional, cell-based
In short: (§1)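 Colorimetric cytotoxicity assay following Skehan and co-workers. Cells: BC-1 (human breast cancer) and NCI-H187 (human small cell lung cancer). IC50 values reported in μM. Ellipticine served as the standard positive control.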

[4] = tested on: NCI-H187; test: Cytotoxicity against human NCI-H187 cells by colorimetric method; format: functional, cell-based; in short: as §1
[5] = tested on: Plasmodium falciparum; test: Antimalarial activity against multidrug-resistant Plasmodium falciparum K1 by [3H]hypoxanthine uptake; format: functional, organism-based
In short: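 P. falciparum K1 kept in continuous culture; in vitro microculture radioisotope method. IC50 taken as the concentration giving 50% reduction in parasite growth, read as uptake of [3H]hypoxanthine. Dihydroartemisinin as positive control.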

Row | SMILES | MIC [1] | IC50 [2] | IC50 [3] | IC50 [4] | IC50 [5]
1 | NC[C@H]1O[C@H](O[C@H]2[C@H](O)[C@@H](O[C@H]3O[C@H](CO)[C@@H](O)[C@H](N)[C@H]3O)[C@H](N)C[C@@H]2N)[C@H](O)[C@@H](O)[C@@H]1O [KANAMYCIN SULFATE] | 3.43 µM | – | – | – | –
2 | CCCCC/C=C/C(O)C(O)/C=C/c1c(CC(O)C(C)(C)O)ccc(O)c1CO (stereo unspecified) | 245 µM (≈ 100 µg/mL) | > 49 µM | > 49 µM | > 49 µM | > 49 µM
3 | O=C1c2c(O)cccc2[C@H](O)[C@H](O)[C@H]1O | 952 µM (≈ 200 µg/mL) | > 95.2 µM | > 95.2 µM | 56.6 µM | > 95.2 µM
4 | CCCC(=O)CC/C=C/[C@H](O)[C@@H]1O[C@H]1CO | > 303 µM | > 30.3 µM | > 30.3 µM | > 30.3 µM | > 30.3 µM
5 | NNC(=O)c1ccncc1 [ISONIAZID] | 0.29 µM (≈ 0.0398 µg/mL) | – | – | – | –
6 | C/C=C(\C)C(=O)C(C)C(O)C(C)C(=O)O[C@H]1C=COC=C2C[C@@]3(SC)C(=O)N4c5c(O)cccc5[C@@H](O)[C@@]4(SC)C(=O)N3[C@@H]21 (stereo partly specified) | 1.24 µM (≈ 0.8 µg/mL) | > 31 µM | > 31 µM | 20.3 µM | 2.95 µM
7 | Cc1c2ccncc2c(C)c2c1[nH]c1ccccc12 [ELLIPTECINE] | – | 5.41 µM | 5.93 µM | 1.59 µM | –
8 | CS[C@@]12CC3=CC=C[C@H](O)[C@H]3N1C(=O)[C@]1(SC)CC3=COC=C[C@H](O)[C@H]3N1C2=O | 7.14 µM (≈ 3.1 µg/mL) | > 46 µM | > 46 µM | > 46 µM | > 46 µM
9 | CC(O)CCC/C=C/C(O)C(O)/C=C/c1c(CC(O)C(C)(C)O)ccc(O)c1C=O (stereo unspecified) | 474 µM (≈ 200 µg/mL) | > 47.3 µM | > 47.3 µM | > 47.3 µM | > 47.3 µM
10 | C/C=C/C(C=O)=C\C=C\C(O)C(O)[C@@H]1O[C@H]1CO (relative stereo) | > 787 µM | > 78.7 µM | > 78.7 µM | > 78.7 µM | > 78.7 µM
11 | C/C=C(\C)C(=O)C(C)C(O)C(C)C(=O)O[C@H]1C=COC=C2C[C@@]3(SC)C(=O)N4[C@H]5C(=CC=C[C@@H]5O)[C@@H](O)[C@@]4(SC)C(=O)N3[C@@H]21 (stereo partly specified) | 155 µM (≈ 100 µg/mL) | > 30.9 µM | 29.2 µM | 22.9 µM | > 30.9 µM
12 | C[C@H]1[C@@H](O)O[C@@H]2O[C@@]3(C)CC[C@H]4[C@H](C)CC[C@@H]1[C@@]24OO3 [ARTENIMOL] | – | – | – | – | 0.004 µM
